Bioassay records as filed in PubChem BioAssay.
CYP2C9 inhib = human CYP2C9 inhibition; 96,000 compounds, 20% hits; inhibition, % at 5 µM; P11712; CYP2C9 Supersomes, luciferin-H conversion, luminescence;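 active = blocking of liver enzyme CYP2C9 beyond about 50% at 5 µM, limit read from the data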
Ecoli tolC = E. coli tolC mutant growth inhibition. E. coli BW25113 tolC mutant growth, OD615. growth inhibition, % at 10 µM (by protocol). 65,000 compounds, 2.2% hits;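 active = growth inhibition at or above a cutoff equal to the mean over every tested compound plus 3 SD, cut at about 60% in these data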;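 note: growth measured after 20 h incubation at 37 °C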
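Test system – E. coli BW25113 ΔtolC::kan, tolC deletion mutant strain · Detection – OD at 615 nm · Buffer or medium – LB with kanamycin 50 µg/mL · Times – 20 h compound exposure of bacteria at 37 °C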
CYP2C19 inhib = inhibitors of human CYP2C19. 96,000 compounds, 21% hits. inhibition, % at 5 µM. CYP2C19 Supersomes, luciferin-H EGE luminescence, 30 min;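 active = CYP2C19 inhibition above a set limit at 5 µM in the primary screen, cut at about 50% in these data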;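 note: plate controls were negative control wells for no effect and 2.5 mM tranylcypromine positive control for full effect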
Target sequence (P33261 whole entry, looked up): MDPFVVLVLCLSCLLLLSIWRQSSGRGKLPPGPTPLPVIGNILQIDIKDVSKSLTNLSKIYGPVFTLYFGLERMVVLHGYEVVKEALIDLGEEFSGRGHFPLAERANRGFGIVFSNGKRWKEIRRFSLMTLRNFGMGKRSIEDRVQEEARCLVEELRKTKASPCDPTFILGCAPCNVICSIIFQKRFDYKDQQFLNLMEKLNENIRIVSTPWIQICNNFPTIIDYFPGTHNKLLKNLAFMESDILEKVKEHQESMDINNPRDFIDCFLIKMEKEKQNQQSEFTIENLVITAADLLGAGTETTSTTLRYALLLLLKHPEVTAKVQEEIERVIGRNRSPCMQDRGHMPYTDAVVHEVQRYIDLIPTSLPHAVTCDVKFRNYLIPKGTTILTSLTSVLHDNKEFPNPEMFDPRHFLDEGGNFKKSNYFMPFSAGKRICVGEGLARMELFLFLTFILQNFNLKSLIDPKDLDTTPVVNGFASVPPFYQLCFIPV
CYP2C19 activ = cytochrome P450 2C19 (human) activation; P33261; AID 1025; 96,000 tested, under 10 active; recombinant CYP2C19, luciferin-H EGE luminescence; stronger effect = higher value; 0 = fully inhibited enzyme, 1 = untreated enzyme; activation factor at 5 µM;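 active = activation factor of at least 2 at 5 µM in the primary screen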;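 note: 0 = wells with 2.5 mM tranylcypromine and 1 = vehicle-only wells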
Ecoli WT expand = blocks growth of wild type E. coli BW25113; OD600 absorbance; growth inhibition, % at 100 µM; 98,000 compounds, 0.15% hits; AID 710;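 active = growth inhibition above about 50% at one test dose, limit read from the data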;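 note: growth measured after 20 h incubation at 37 °C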
CYP2C9 act = activators of human CYP2C9. AID 1024. 96,000 compounds, 1.4% hits. P11712. recombinant CYP2C9, luciferin-H conversion, luminescence; stronger effect = higher value; factor 1 = untreated enzyme, 0 = blocked. activation factor at 5 µM;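 active = activation factor of 2 or more for CYP2C9 at a 5 µM dose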;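 note: 0 = sulfaphenazole-blocked wells and 1 = vehicle-only wells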
The depositor's hits bear a star; . = no result shown. Only some compounds are listed: those with a hit (about 29% of all), similar ones and a draw of the others.

SMILES	CYP2C9 inhib	Ecoli tolC	CYP2C19 inhib	CYP2C19 activ	Ecoli WT expand	CYP2C9 act
C=CCC(C)(NCc1ccccc1)c1ccccc1 (stereo not given)	8	.	62*	0.4	-1	0.9
COc1ccc(C(=O)c2ccccc2)c(O)c1	24	11	86*	0.1	3	0.8
COCCN(C(=O)CSc1nnc(Nc2ccccc2F)s1)c1c(N)n(Cc2ccccc2)c(=O)[nH]c1=O	62*	.	32	0.7	7	0.4
O=C(CCSc1ccccc1)Nc1nccs1	37	.	62*	0.4	4	0.6
O=C(Nc1ccc(S(=O)(=O)N2CCCC2)cc1)c1cccnc1	71*	.	26	0.7	7	0.3
O=C(CN1CCOCC1)N(c1ccccc1)c1ccc2ccccc2c1	45	.	76*	0.2	1	0.6
CC(=O)N1CCc2cc(S(=O)(=O)NC(CC(C)C)C(=O)Nc3ccc4c(c3)OCCO4)ccc21 (stereo not given)	59*	-13	49	0.5	8	0.4
CCOc1cc(/C=C2\C(=O)N(Cc3ccc(C)cc3)C(C)=C2C(=O)OC)ccc1O	83*	.	40	0.6	-13	0.2
O=C(c1ccccc1)N1CCN(C(=O)N2CCOCC2)CC1	-7	-2	34	0.7	6	1.1
O=c1[nH]cnc2c1cnn2Cc1ccccc1	9	4	20	0.8	8	0.9
Cc1noc(/C=C/N(C)C)c1S(=O)(=O)N1CCC(C(=O)O)CC1	0	-19	-19	1.2	2	1
CCCCCCC(=O)N1CCN(c2cc3c(cc2F)c(=O)c(C(=O)O)cn3CC)CC1	.	0	.	.	.	.
O=C(NN1C(=O)C2C(C1=O)C1C=CC2C12CC2)c1ccncc1 (stereo not given)	28	.	52*	0.5	-5	0.7
CC1CCCCC1NC(=S)Nc1ccc(SC(F)F)cc1 (stereo not given)	-125	.	61*	0.4	12	2.3*
CCOc1ccc(S(=O)(=O)NCC(=O)N(C)Cc2cccnc2)cc1	-2	.	29	0.7	6	1
CCSc1nnc(NC(=O)c2csc3c2CCC(C)C3)s1 (stereo not given)	82*	-6	-20	1.2	-8	0.2
O=C1CC(c2ccccc2)=Nc2ccccc2N1	2	.	19	0.8	5	1
CCOC(=O)Cc1csc(NC(=O)c2cnc3scc(C)n3c2=O)n1	.	-26	.	.	.	.
CCOc1ccccc1NC(=O)CN(c1ccc(C)cc1)S(=O)(=O)c1c(C)noc1C	96*	42	99*	0	-18	0
CCCC(=O)Nc1ccc(C#Cc2ccccc2)cc1	-50	.	-5	1.1	-11	1.5
Cn1c(NCc2ccco2)nc2c1c(=O)n(Cc1ccc(Br)cc1)c(=O)n2C	0	7	6	0.9	0	1
O=S1(=O)CCC(SCc2nc3sccn3c2Br)C1 (stereo not given)	-21	-5	42	0.6	0	1.2
CCOC(=O)N1CCC(NC2CCCCCCC2)CC1	-8	-7	58*	0.4	5	1.1
O=C(/C=C/c1cccc2ccccc12)NCCC1=CCCCC1	-169	.	18	0.8	-5	2.7*
CCOC(=O)c1cc(C#N)c(Oc2ccccc2)nc1-c1ccccc1	33	.	22	0.8	-12	0.7
SMILES	CYP2C9 inhib	Ecoli tolC	CYP2C19 inhib	CYP2C19 activ	Ecoli WT expand	CYP2C9 act
Cc1ccc(CNC(=O)C(NS(=O)(=O)c2ccc3nc(C)sc3c2)C(C)C)cc1 (stereo not given)	3	.	12	0.9	-10	1
CSc1nsc(SCC(=O)Nc2ccc3c(c2)OCCO3)n1	82*	18	88*	0.1	5	0.2
Cc1ccc(-n2c(N)c(C(=O)NCc3cccnc3)sc2=S)cc1	19	.	17	0.8	0	0.8
O=C(CN1CCOCC1)Nc1ccc(Oc2ccccc2)cc1	13	14	21	0.8	5	0.9
CCOC(=O)N1CCN(C(=O)CN(Cc2ccccc2)S(=O)(=O)c2ccc(OC)c(Cl)c2)CC1	55*	.	89*	0.1	-13	0.5
O=C(Cc1ccccc1)NCC1CCCO1 (stereo not given)	6	.	11	0.9	9	0.9
COCCNC(=O)COc1ccc(C)cc1C	9	.	67*	0.3	6	0.9
COC(=O)c1sc(NC(=O)COc2cccc3ccccc23)nc1C	33	.	20	0.8	-17	0.7
COCCNS(=O)(=O)c1ccc2c(c1)C(=O)c1cc(S(=O)(=O)NCCOC)ccc1-2	64*	6	6	0.9	-10	0.4
COC(=O)Nc1sc2c(c1C(=O)NC1CC1)CCCCCC2	21	.	32	0.7	1	0.8
Cc1ccc(S(=O)(=O)NC(=O)NCc2ccc3c(c2)OCO3)cc1	-2	16	-17	1.2	-2	1
COc1cc(CNCCc2c[nH]c3ccccc23)ccc1OCc1ccc(F)cc1	47	.	63*	0.4	37	0.5
Cc1ccc2cccc(S(=O)(=O)N3CCN(c4cccc(Cl)c4)CC3)c2n1	11	27	92*	0.1	-11	0.9
Cc1nn(C)c(C)c1CN(C)C(=O)c1cnn2c1NC(c1ccccc1)CC2C(F)(F)F (stereo not given)	65*	-8	32	0.7	4	0.3
CCC(Sc1nnnn1-c1ccccc1)C(=O)NC(C)c1ccccc1 (stereo not given)	44	34	74*	0.3	-5	0.6
CCC(C)C(=O)N1CCCC(c2nc(-c3cccs3)no2)C1 (stereo not given)	-7	.	14	0.9	5	1.1
O=[N+]([O-])c1cc(/C=N/O)ccc1SCc1ccccc1	26	.	20	0.8	-2	0.7
C=CCSc1nc(N(CC)CC)c2sccc2n1	-3	.	40	0.6	11	1
CCOC(=O)C1CCCN(C(=O)C(C)Oc2ccc(Cl)cc2Cl)C1 (stereo not given)	51*	18	40	0.6	-6	0.5
CCOc1ncccc1C(=O)Nc1ccc2c(C)cc(=O)oc2c1	-40	-9	45	0.6	5	1.4
CCOc1ccc(OCC)c(-c2c(=O)n(OCc3ccccc3C(=O)OC)c3ccccc3[n+]2[O-])c1	38	.	37	0.6	-16	0.6
CCCCNc1nc2c(c(=O)n(C)c(=O)n2C)n1CCC	.	3	.	.	.	.
COc1ccc(CC(=O)N2CC3(C)CC2CC(C)(C)C3)cc1 (stereo not given)	19	.	37	0.6	6	0.8
COc1cc(CNc2ccc(C)c(C)c2)cc(OC)c1OC	58*	-5	91*	0.1	6	0.4
